We go through one compound from article PMC13154657 (Journal of Advanced Research, 2025).

Data set [1] has as its system DSS-induced experimental colitis. As to the kind of experiment: DSS-induced experimental colitis model in mice. The class given is in vivo. The conditions noted are these: DB07565 rectally daily. In short, it runs like this: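 Male C57BL/6 J mice, 7–8 weeks, randomised by weight into groups of six. Colitis induced with 3 % (w/v) DSS in drinking water for 7 days. Test compound dissolved in DMSO, diluted in PBS to 50 or 100 μM, given rectally at 100 µl/mouse daily. Oral 5-ASA 50 mg/kg daily as reference. Colons fixed in 4 % PFA and paraffin-embedded. 5 μm sections stained with H&E; immunofluorescence for Claudin-1, Occludin and ZO-1 at 4 ℃ overnight, 1 h secondary, DAPI 10 min.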

A further data set concerns the target T1, human P2Y14 receptor (Homo sapiens, UniProt Q15391).
T1 sequence (Q15391 1-338): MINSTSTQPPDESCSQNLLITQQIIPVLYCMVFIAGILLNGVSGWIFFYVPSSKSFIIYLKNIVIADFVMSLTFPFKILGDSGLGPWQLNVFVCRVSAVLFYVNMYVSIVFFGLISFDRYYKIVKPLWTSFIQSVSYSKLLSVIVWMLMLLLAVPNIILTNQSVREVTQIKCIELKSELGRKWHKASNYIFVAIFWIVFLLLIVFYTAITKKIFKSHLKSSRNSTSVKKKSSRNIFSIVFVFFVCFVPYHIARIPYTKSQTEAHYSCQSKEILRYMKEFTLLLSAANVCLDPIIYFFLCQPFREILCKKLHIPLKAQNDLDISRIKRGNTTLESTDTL
The data set is described as follows: In vitro P2Y14R antagonistic activity. It counts as cell-based. Summed up: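 hP2Y14-HEK293 cells (HEK293 stably expressing human P2Y14R) grown in DMEM with 10 % FBS and 1 % penicillin/streptomycin. Seeded at 10,000 cells/well in 384-well plates and preincubated 30 min at 37 °C with test compound or DMSO. Stimulated with UDPG; intracellular cAMP measured by cAMP-Glo luminescence on a plate reader. N = 3.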

The next data set relates to HT-29 cells. As to the kind of experiment: Cell viability assay. It counts as cell-based. As to conditions: 100 μM, 24 h, CCK-8, N = 5. Summed up:
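HT-29 cells cultured in DMEM with 10 % FBS and 1 % penicillin/streptomycin at 37 °C, 5 % CO2. Seeded at 10,000 cells/well in 96-well plates and exposed to test compound or DMSO for 24 h at 37 °C. Viability read with CCK-8 per kit instructions; N = 5.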

The conditions of data set [2]: within 60 min; cited from earlier work.

As for `O=C(O)CCC(=O)OC[C@@H](NC(=O)C(Cl)Cl)[C@H](O)c1ccc([N+](=O)[O-])cc1` [DB07565, Chloramphenicol succinate], the “histopathological analysis of colon (H&E)” value in data set [1] (C57BL/6 J mice, 3 % DSS 7 days) was “mitigated DSS-induced tissue damage and inflammatory cell infiltration in the colon”. For the same compound, the “gut barrier function, immunofluorescence of tight junction proteins (Claudin-1, Occludin, ZO-1)” value in data set [1] (colon tissue of DSS-treated mice) was “markedly enhanced gut barrier function”. In addition, the midpoint of inhibition against human P2Y14 receptor, the IC50, lay at 1.58 nM. For the same compound, the “cytotoxicity (cell viability)” value with HT-29 cells was “low cytotoxicity”. Further, the “degradation in intestinal fluid” value in data set [2] was “less than 10%”.
